# According to ChEMBL document CHEMBL4321829, “Chagas Disease Drug Discovery: Multiparametric Lead Optimization against Trypanosoma cruzi in Acylaminobenzothiazole Series” (J Med Chem, 2019):
# Calls of active or inactive are those of the source. The rule behind the calls is not given here.
# What was measured:
# [1] = Drug level in C57BL/6 mouse treated with 50 mg/kg, po N-(5-Fluoro-6-(trifluoromethyl)benzothiazol-2-yl)cyclopropanecarboxamide administered as suspension via gavage assessed as compound formation after 15 mins to 24 hrs by LC-MS/Ms analysis; assay type: ADME, organism-based; conditions: in vivo
# How it was run: (§1)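 Female C57BL/6 mice (n=3) were gavaged with 50 mg/kg parent compound as a 1% methylcellulose suspension. Whole blood was sampled at 15, 30, 45 min and 1, 2, 4, 8 and 24 h, diluted 1/2 with water and frozen.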
# [2] = tested on: H9c2; experiment: Cytotoxicity against rat H9c2 cells assessed as reduction in cell viability; assay type: cell-based
# [3] = Selectivity index, ratio of IC50 for rat H9c2 cells to IC50 for antitrypanosomal activity against Trypanosoma cruzi Tulahuen trypomastigotes beta-galactosidase infected in rat H9c2 cells; assay type: toxicity, cell-based; conditions: read-out: Ratio IC50
# [4] = tested on: Trypanosoma cruzi; experiment: Antitrypanosomal activity against Trypanosoma cruzi Tulahuen trypomastigotes beta-galactosidase infected in rat H9c2 cells measured after 72 hrs by DRAQ5 DNA dye based confocal microscopic analysis; assay type: functional, organism-based; conditions: H9c2, 72 h
# [5] = Intrinsic clearance in human liver microsomes at 0.5 uM in presence of NADPH measured up to 45 mins by UPLC/MS/MS analysis; assay type: ADME, Microsome; conditions: 0.75 h
# How it was run: (§2)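 Compound at 0.5 μM was incubated with male CD1 mouse or human liver microsomes (0.5 mg/mL in 50 mM potassium phosphate, pH 7.4). The reaction was started with excess NADPH. Samples were taken at 0 and serial times up to 45 min, quenched in acetonitrile with internal standard and analysed by UPLC/MS/MS. Clint (mL/min/g tissue) was derived from t1/2 of parent remaining. Midazolam was the positive control.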
# [6] = tested on: Trypanosoma cruzi; experiment: Antitrypanosomal activity against Trypanosoma cruzi Tulahuen C4 trypomastigotes harboring beta-galactosidase infected in mouse 3T3 cells after 90 mins by luminescence based assay; assay type: functional, organism-based; conditions: Tulahuen C4, NIH3T3, 1.5 h
# [7] = Intrinsic clearance in CD-1 mouse liver microsomes at 0.5 uM in presence of NADPH measured up to 45 mins by UPLC/MS/MS analysis; assay type: ADME, Microsome; conditions: 0.75 h; how it was run: as §2
# [8] = Ratio of drug level in blood to plasma in human at 1 uM after 1 hr by LC-MS/MS analysis; assay type: ADME, cell-free
# How it was run: (§3)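 Compound at a final 1 μM was mixed into prewarmed mouse or human whole blood at 37 °C. At 0 and 60 min, blood aliquots were lysed with water and matrix-matched with plasma. Samples were precipitated with IS-containing buffer and analysed by LC-MS/MS. The blood/plasma ratio was taken from compound:IS peak-area ratios.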
# [9] = AUCt in C57BL/6 mouse at 50 mg/kg, po after 15 mins to 24 hrs by LC-MS/MS analysis; assay type: ADME, organism-based; parameters: dose 50 mg/kg, time upper 24 hr, time lower 0.25 hr, route oral; conditions: in vivo
# [10] = Protein binding in human plasma at 2 uM after 4 hrs by LC-MS/MS analysis; assay type: ADME, cell-free
# How it was run: (§4)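 Equilibrium dialysis was run in RED inserts with mouse or human plasma at a final concentration of 2 μM, in triplicate. The receiver side held PBS at pH 7.4. Plates were incubated for 4 h at 37 °C at about 150 rpm. Samples were matrix-matched, protein-precipitated and analysed by LC-MS/MS. %PPB = 100 − (buffer/plasma × 100).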
# [11] = Solubility of compound in FASSIF at 1 mg incubated for 4 hrs by HPLC-UV analysis; assay type: physicochemical
# How it was run: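 1 mg of solid compound was shaken in 1 mL FaSSIF at pH 6.5, at 900 rpm for 4 h at room temperature. The suspension was filtered and the supernatant quantified by HPLC-UV against a single-point DMSO standard. The dynamic range was 1–1000 μg/mL.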
# [12] = Tmax in C57BL/6 mouse at 50 mg/kg, po after 15 mins to 24 hrs by LC-MS/MS analysis; assay type: ADME, organism-based; conditions: in vivo
# [13] = Volume of drug distribution at steady state in CD-1 mouse at 5 mg/kg, iv after 5 mins to 24 hrs by LC-MS/MS analysis; assay type: ADME, organism-based; conditions: in vivo, read-out: Vdss
# How it was run: (§5)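 Male CD-1 mice (n=3) received a 5 mg/kg i.v. bolus in 5% DMSO/20% encapsine in saline. Blood was drawn at 5, 15, 30 min and 1, 2, 4, 8 and 24 h, diluted 1/2 with water and frozen.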
# [14] = Efflux ratio of apparent permeability across […] in MDCK-MDR1 cells at 3 uM after 60 mins by LC-MS/MS analysis; assay type: ADME, cell-based, Canis lupus familiaris; conditions: dog, mdck-mdr1, 1 h
# How it was run: (§6)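 Papp was measured in MDR1-MDCK monolayers in HBSS at pH 7.4 (n=2), at 3 μM for 60 min. Transport was measured AB and BA, with and without the P-gp inhibitor GF120918. Monolayers were checked by TEER and Lucifer yellow. Analytes were measured by LC-MS/MS as analyte/IS area ratios. Amprenavir, prazosin and propranolol served as references.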
# [15] = Half life in CD-1 mouse at 5 mg/kg, iv after 5 mins to 24 hrs by LC-MS/MS analysis; assay type: ADME, organism-based; conditions: in vivo; how it was run: as §5
# [16] = Kinetic solubility of compound by charged aerosol detection method; assay type: physicochemical; conditions: read-out: Kinetic_solubility
# [17] = Clearance in CD-1 mouse at 5 mg/kg, iv after 5 mins to 24 hrs by LC-MS/MS analysis; assay type: ADME, organism-based; conditions: in vivo; how it was run: as §5
# [18] = AUC in C57BL/6 mouse assessed as 5-Fluoro-6-(trifluoromethyl)benzothiazol-2-amine level at 50 mg/kg, po adminstered via gavage as suspension after 15 mins to 24 hrs by LC-MS/MS analysis; assay type: ADME, organism-based; parameters: dose 50 mg/kg, time upper 24 hr, time lower 0.25 hr, route oral; conditions: in vivo; how it was run: as §1
# [19] = Apparent permeability in MDCK-MDR1 cells at 3 uM after 60 mins by LC-MS/MS analysis; assay type: ADME, cell-based, Canis lupus familiaris; conditions: dog; how it was run: as §6
# [20] = Protein binding in mouse plasma at 2 uM after 4 hrs by LC-MS/MS analysis; assay type: ADME, cell-free; how it was run: as §4
# [21] = Ratio of drug level in blood to plasma in mouse at 1 uM after 1 hr by LC-MS/MS analysis; assay type: ADME, cell-free; how it was run: as §3
# [22] = tested on: Trypanosoma cruzi; experiment: Antitrypanosomal activity against tdTomato red expressing Trypanosoma cruzi CL trypomastigotes infected in C57BL/6 mouse at 50 mg/kg administered for 2 days and measured after 4 to 6 days post infection; assay type: functional, organism-based
# How it was run: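 Baseline footpad fluorescence was imaged on day 2. A single 50 mg/kg dose in 1% carboxymethyl cellulose/0.1% Tween 80 was then given. Imaging was repeated at day 4 or 6. IVA was calculated from the treated versus untreated fluorescence change. Controls were 50 mg/kg benznidazole and untreated mice.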
# [23] = Cmax in C57BL/6 mouse assessed as 5-Fluoro-6-(trifluoromethyl)benzothiazol-2-amine level at 50 mg/kg, po adminstered via gavage as suspension after 15 mins to 24 hrs by LC-MS/MS analysis; assay type: ADME, organism-based; parameters: dose 50 mg/kg, route oral; conditions: in vivo; how it was run: as §1
# [24] = Cmax in C57BL/6 mouse at 50 mg/kg, po after 15 mins to 24 hrs by LC-MS/MS analysis; assay type: ADME, organism-based; parameters: dose 50 mg/kg, route oral; conditions: in vivo
IC50 [4] [µM],Structure (SMILES),IC50 [2] [µM],selectivity ratio [3],further results
,Nc1nc2cc(F)c(C(F)(F)F)cc2s1,,,Drug metabolism [1]: Metabolite_Detected
4.4,O=C(Nc1nc2ccc(Cl)cc2s1)C1CCOC1 (stereo not drawn),> 50,> 11,
4.52,Cc1ccc2nc(NC(=O)C3CC3)sc2c1,> 50,> 11,
4.22,O=C(Nc1nc2ccc(F)cc2s1)C1CC1,> 50,> 12,
14,O=C(CCO)Nc1nc2ccc(Cl)cc2s1,> 50,> 3,
1.19,CC(C)c1ccc2nc(NC(=O)C3CC3)sc2c1,> 50,> 50,
0.19,O=C(Nc1nc2ccc(OC(F)(F)F)cc2s1)C1CC1,5,28,
0.32,O=C(Nc1nc2cc(Cl)ccc2s1)C1CC1,> 50,> 158,
20,COc1cc2nc(NC(=O)C3CC3)sc2cc1C(F)(F)F,> 50,> 2.5,
,CN(C)CCCN(C(=O)c1nc2ccccc2s1)c1nc2ccc(F)cc2s1,,,IC50 [6]: 0.1 µM
2.5,CCOc1ccc2nc(NC(=O)C3CC3)sc2c1,> 50,> 20,
2.4,FC(F)(F)c1ccc2nc(N/N=C/C3CC3)sc2c1,13,5,
1.32,O=C(Nc1nc2ccc(Cl)cc2s1)C1CCC1,> 50,> 38,
0.079,O=C(Nc1nc2cc(F)c(C(F)(F)F)cc2s1)C1CC1,> 50,> 630,"blood plasma ratio at 1 h, 1 µM [8]: 0.8; AUC(0-t) [9]: 31600 ng·h/mL; PPB [10]: Active; solubility at 4 h [11]: 51 µg/mL; Tmax [12]: 1.33 h; CLH [5]: 0.41 mL/min/g; Vd [13]: 5.73 L/kg; Ratio [14]: 1.5; half-life [15]: 0.97 h; CLH [7]: 5.26 mL/min/g; solubility kinetic [16]: 36 µM; clearance [17]: 58.3 mL/min/kg; AUC [18]: 10065.32 ng·h/mL; Papp at 1 h, 3 µM [19]: 17.4 ×10⁻⁶ cm/s; PPB [20]: Active; blood plasma ratio at 1 h, 1 µM [21]: 1.2; Activity [22]: Active; Cmax [23]: 634 ng/mL; Cmax [24]: 3390 ng/mL"
1,CC(C)(F)C(=O)Nc1nc2cc(F)c(C(F)(F)F)cc2s1,> 50,> 50,
> 50,O=C(C1CC1)N(CCO)c1nc2ccc(Cl)cc2s1,> 50,1,
24,O=C(Nc1nc2cccc(Cl)c2s1)C1CC1,> 50,> 2,
0.41,CC(C)C(=O)Nc1nc2ccc(Cl)cc2s1,> 50,> 123,
0.1,O=C(Nc1nc2ccc(C(F)(F)F)cc2s1)C1CC1,> 50,> 500,CLH [5]: 0.94 mL/min/g; CLH [7]: 2.71 mL/min/g
> 50,O=S(=O)(Nc1nc2ccc(C(F)(F)F)cc2s1)C1CC1,6.6,< 0.13,

Structure (SMILES),IC50 [4] [µM],IC50 [2] [µM],selectivity ratio [3],further results
O=C(Nc1nc2ccc(Cl)cc2s1)C1CC1,0.63,> 50,> 80,CLH [5]: 9.57 mL/min/g; IC50 [6]: 0.119 µM; CLH [7]: 2.51 mL/min/g
